# Dynein cargo inh = dynein cargo transport inhibition; 220,000 tested, 0.47% active; 3617.4 mouse cells, GR-EGFP nuclear translocation imaging; test concentration mostly 20 µM; stimulated with dexamethasone, 1 µM; hits give low values; z-score, hits read low;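 active means plate z-score of nuclear minus cytoplasmic receptor signal below a set negative limit, without overly bright fluorescence or cell loss, cut at about -3.5 in these data, passing the limit was not always enough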;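 further: z-score of nuclear minus cytoplasmic ring GR-EGFP intensity difference per well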
#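 Buffer or medium: Induction medium lacking tetracycline, stripped serum | Also added: Dexamethasone agonist, 1.0 µM final, for 30 min | Timing: 48 h induction, 1 h compound, 30 min dex at 37 °C | Detection: Formaldehyde fixation, Hoechst nuclear stain, 10x automated fluorescence imaging | Measure: Nuclear versus cytoplasmic GR-EGFP signal, averaged per well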
# p-CIP stab down = p/CIP protein destabilization. AID 1984. decrease of EGFP signal, % at 10 µM. 290,000 tested, 0.01% active. F442A p/CIP-EGFP cells, EGFP fluorescence, 16 h;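 active means EGFP signal decrease of at least 30% at 10 µM or well 3 SD below plate mean, unless failing retest; inactive means the rest, including hits failing retest or dose response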
# RAM network inh = blocks the yeast RAM network. S. cerevisiae dse1pr::URA3 reporter, 5-FOA growth OD615, 2 d; analog-sensitive cbk1-as2 kinase mutant strain. 190,000 tested, 1.8% active. inhibition, % at 50 µM;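 active means inhibition above a set limit, 3 SD over mean compound inhibition, cut at about 8.4% in these data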;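 further: inhibition rescues growth on 5-FOA so higher OD means more RAM inhibition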
# NCF1 inh = inhibitors of human p47phox binding; inhibition, % at 24.7 µM; P14598; 220,000 tested, 0.53% active; p47phox/p22phox peptide binding, fluorescence polarization, 2 h;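 active means inhibition above about 30%, limit read from the data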
# Hits are given with their value; . = inactive; / = no result given. Sampled rows, rich in hits. Any-hit rate of the full collection: about 1.9%.
SMILES,Dynein cargo inh,p-CIP stab down,RAM network inh,NCF1 inh
O=C(NCCCN1CCCCCC1)C1CC(=O)N(CCc2ccccc2)C1 (stereo not drawn),.,.,.,55
Cc1ccc(S(=O)(=O)N2CCC(=O)N(C(COCc3cccc(C)c3)C(C)C)CC2)cc1 (stereo not drawn),.,.,.,.
Nn1c(-c2cccs2)nc2sc3c(c2c1=O)CCCC3,.,.,9.0,.
CCOC(=O)c1ccccc1NS(=O)(=O)c1ccc(S(=O)(=O)N2CCCC2)cc1,.,.,10,.
CCc1ccc(/C=C2/Sc3ccccc3N(CC(=O)NCCCOC)C2=O)cc1,.,.,9.8,.
COc1cccc(CCc2nnc(CCC(=O)NCCC3CCCCO3)o2)c1 (stereo not drawn),/,.,/,/
CCOc1ccc2nc(COC(=O)c3cccs3)c(C(C)=O)[n+]([O-])c2c1,.,.,/,.
O=C(CN1CCC(NC(=O)c2ccco2)CC1)Nc1ccccc1[N+](=O)[O-],.,.,.,.
Cc1ccc2sc(N(CCCN(C)C)C(=O)CCS(=O)(=O)c3ccccc3)nc2c1C,/,.,/,/
C/C(=N\NC(=O)C1CC1)c1ccccc1Br,/,.,/,/
O=C(NCCCN1CCOCC1)C1CC(=O)N(CCc2ccccc2)C1 (stereo not drawn),.,.,.,.
Cc1cc(OC(=O)c2cccs2)ccc1C(C)C,.,.,.,.
O=C(CSc1nc2ccccc2c(=O)n1-c1ccccc1)N1CCc2ccccc21,.,.,.,50
O=C1c2ccccc2C(=O)c2c(NCCCN(CCO)CCO)cccc21,.,.,.,37
CCC(=O)NC1=C(Cl)C(=O)C(NC(=O)CC)=C(Cl)C1=O,.,.,/,50
CC(=O)N1c2ccc(S(=O)(=O)N3CCC(C(=O)NCc4ccc(N(C)C)cc4)CC3)cc2CC1C (stereo not drawn),/,.,/,/
Cn1c(=O)c2c(nc(SCc3nn[nH]n3)n2Cc2ccccc2F)n(C)c1=O,.,.,10,.
COc1ccc(O)c(-c2cc(C(F)(F)C(F)F)nc(-c3ccccc3)n2)c1,.,.,9.1,.
O=C(CSc1nnc(-c2ccccc2)n1-c1ccccc1)c1cccs1,.,.,.,35
S=C(NCCCN1CCOCC1)NCCCN1CCOCC1,.,.,.,.
Cn1c(Cc2ccccc2)nnc1SCC(=O)N1CCOCC1,.,.,.,83.4
Cc1cc(Nc2ccc(O)cc2)n2c(nc3ccccc32)c1C#N,.,.,9.1,.
CC(/C=C/c1ccc(N(C)C)cc1)=N\N=C(/N)SC1CC(=O)N(c2ccc(C(=O)O)cc2)C1=O (stereo not drawn),.,.,9.8,.
O=C(COC(=O)c1ccccc1NS(=O)(=O)c1ccc(Cl)cc1)NCc1ccccc1,.,.,11,.
CN1CCN(CCCNC(=O)c2ccc(/C=C3\Sc4ccccc4N(Cc4ccccc4F)C3=O)cc2)CC1,.,.,.,86
SMILES,Dynein cargo inh,p-CIP stab down,RAM network inh,NCF1 inh
COCCNC(=O)c1c(N)n(-c2cccc(C)c2)c2nc3ccccc3nc12,.,.,10.0,.
CCCSCCCNC(=O)c1ccc(C)c(NC(=O)C2=C(C)OCCS2)c1,/,.,/,/
CN(c1ccccc1C(=O)Nc1cccc([N+](=O)[O-])c1)S(C)(=O)=O,.,.,.,.
O=C(Nc1ccnn1C1CCN(Cc2cccc(OCCO)c2)CC1)c1cccc(F)c1,/,.,/,/
Cc1cccc(CN2C(=O)/C(=C\c3ccc(C(=O)NCCN4CCOCC4)cc3)Sc3ccccc32)c1,/,.,/,/
Cc1ccc(C)c(N(CC(=O)NC2CCCC2)C(=O)c2oc(C(C)(C)C)cc2C)c1,.,.,9.5,.
O=c1nc(N/N=C/C=C/c2ccccc2)cn[nH]1,.,.,/,.
O=C(NCCNC(=O)c1cc(Cl)ccc1Cl)c1cnccn1,/,.,/,/
Cc1c(C(=O)NCCSCc2ccc(Cl)cc2Cl)cccc1[N+](=O)[O-],.,.,11,.
Cc1nc(-c2ccc(Br)cc2)ccc1C(=O)O,.,.,.,.
CCOC(=O)N1CCC(N2Cc3cccc(C(=O)Nc4ccc(OCC)cc4)c3C2=O)CC1,/,.,/,/
O=C(N/C(=C/c1ccc(Cl)cc1)c1nc2ccccc2[nH]1)c1ccco1,.,.,.,.

# Assay outcomes (PubChem BioAssay)
